From ChEMBL document CHEMBL4342410, “Design and Discovery of N-(3-(2-(2-Hydroxyethoxy)-6-morpholinopyridin-4-yl)-4-methylphenyl)-2-(trifluoromethyl)isonicotinamide, a Selective, Efficacious, and Well-Tolerated RAF Inhibitor Targeting RAS Mutant Cancers: The Path to the Clinic” (J Med Chem, 2020)

Tests used:
[1] = Intrinsic clearance in human liver microsomes; type: ADME, Microsome; conditions: read-out: CLH
[2] = molecular target: T1, RAF proto-oncogene serine/threonine-protein kinase (Homo sapiens, UniProt P04049); experiment: Inhibition of CRAF in human Calu6 cells assessed as reduction MEK phosphorylation measured after 1 hr by sandwich ELISA; type: cell-based
[3] = molecular target: T2, Serine/threonine-protein kinase B-raf (Homo sapiens, UniProt P15056); experiment: Inhibition of full-length BRAF (unknown origin)
[4] = molecular target: T2, Serine/threonine-protein kinase B-raf; experiment: Binding affinity to wild-type human partial length BRAF (S429 to E741 residues) expressed in mammalian expression system at 1 uM by Kinomescan method relative to control
[5] = molecular target: T1, RAF proto-oncogene serine/threonine-protein kinase; experiment: Binding affinity to wild-type human partial length CRAF (I330 to T640 residues) expressed in bacterial expression system at 1 uM by Kinomescan method relative to control
[6] = molecular target: Epithelial discoidin domain-containing receptor 1 (Homo sapiens) (UniProt Q08345); experiment: Binding affinity to wild-type human partial length DDR1 (R565 to V876 residues) expressed in bacterial expression system at 1 uM by Kinomescan method relative to control
Procedure, shortened: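 KINOMEscan competition binding panel of about 456 kinases, compound tested at 1 μM. Activity is given as % of control = [(test signal − positive control signal)/(negative control signal − positive control signal)] × 100.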

[7] = molecular target: T3, Discoidin domain-containing receptor 2 (Homo sapiens, UniProt Q16832); experiment: Binding affinity to wild-type human partial length DDR2 (V555 to E855 residues) expressed in mammalian expression system by Kinomescan method
T3 sequence (Q16832 whole entry): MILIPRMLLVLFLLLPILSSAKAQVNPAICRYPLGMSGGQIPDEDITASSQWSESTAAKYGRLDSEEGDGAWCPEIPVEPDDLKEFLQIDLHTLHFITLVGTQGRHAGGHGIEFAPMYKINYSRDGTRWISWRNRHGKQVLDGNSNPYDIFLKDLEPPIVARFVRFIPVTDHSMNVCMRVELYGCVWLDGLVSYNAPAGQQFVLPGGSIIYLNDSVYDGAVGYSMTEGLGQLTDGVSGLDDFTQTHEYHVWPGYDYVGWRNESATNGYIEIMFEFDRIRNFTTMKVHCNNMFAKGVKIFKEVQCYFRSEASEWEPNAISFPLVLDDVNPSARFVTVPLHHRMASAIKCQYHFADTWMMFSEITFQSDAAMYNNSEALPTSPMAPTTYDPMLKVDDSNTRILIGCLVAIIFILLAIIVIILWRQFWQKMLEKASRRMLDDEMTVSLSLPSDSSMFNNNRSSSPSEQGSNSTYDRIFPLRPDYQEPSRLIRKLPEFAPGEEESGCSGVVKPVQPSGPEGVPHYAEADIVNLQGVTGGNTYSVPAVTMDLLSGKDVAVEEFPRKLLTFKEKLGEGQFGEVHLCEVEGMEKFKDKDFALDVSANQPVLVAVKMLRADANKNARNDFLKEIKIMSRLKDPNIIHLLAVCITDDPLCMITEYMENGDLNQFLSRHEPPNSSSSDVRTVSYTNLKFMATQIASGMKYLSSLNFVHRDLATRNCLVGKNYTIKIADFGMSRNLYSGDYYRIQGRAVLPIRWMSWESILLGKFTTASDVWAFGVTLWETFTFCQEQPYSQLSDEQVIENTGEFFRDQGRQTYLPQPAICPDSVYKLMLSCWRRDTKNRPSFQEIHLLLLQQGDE

[8] = AUC (infinity) in rat at 4 mg/kg, po; type: ADME, organism-based; set-up: dose 4 mg/kg, route oral, time infinity; conditions: in vivo
[9] = Clearance in rat at 2 mg/kg, iv or 4 mg/kg, po; type: ADME, organism-based; conditions: in vivo
[10] = Oral bioavailability in dog at 0.4 mg/kg; type: ADME, organism-based, Canis lupus familiaris; conditions: in vivo
Rattus norvegicus = experiment: In vivo inhibition of CRAF in po dosed nude rat xenografted with human Calu6 cells harboring KRAS Q61K mutant assessed as reduction in tumor MEK phosphorylation administered as single dose measured after 1 to 48 hrs by sandwich ELISA; type: functional, organism-based
Procedure, shortened: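 Calu-6 (KRAS Q61K) xenograft-bearing nude rats were given a single oral dose of 15, 35, 75 or 150 mg/kg. Tumor and blood were sampled at 1, 4, 7, 24 and 48 h post-dose. Tumor pMEK was quantified by MSD immunoassay and expressed as percent pMEK. Free plasma exposure was determined in parallel.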

Calu-6 = experiment: Antitumor activity against human Calu6 cells harboring KRAS Q61K mutant xenografted in nude rat assessed as tumor regression at 150 mg/kg, po administered daily for 18 days starting from day 13 post tumor implantation and measured on day 31 relative to control; type: functional
Procedure, shortened: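 Nude rats bearing Calu-6 (KRAS Q61K) human NSCLC xenografts received vehicle or drug p.o. daily at 15, 35, 75 or 150 mg/kg. Dosing began 13 days after tumor implantation and ran to day 31, i.e. 18 days of treatment. Tumor volumes were read out as %T/C or % regression versus vehicle on day 31. Body weight was also tracked.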

[11] = Tmax in nude rat xenografted with human Calu6 cells harboring KRAS Q61K mutant at 35 mg/kg, po administered daily for 18 days starting from day 13 post tumor implantation and measured on day 31; type: ADME, organism-based; conditions: in vivo
Procedure, shortened: (§1)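 Calu-6 xenograft nude rats were dosed orally once daily at 15, 35, 75 or 150 mg/kg from day 13 after implantation to day 31. Plasma was collected after the last dose on day 31, drug concentrations were measured, and PK parameters including AUC were calculated for each dose.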

[12] = Time of last measurable concentration in nude rat xenografted with human Calu6 cells harboring KRAS Q61K mutant at 35 mg/kg, po administered daily for 18 days starting from day 13 post tumor implantation and measured on day 31; type: ADME, organism-based; conditions: in vivo, 432 h; procedure, shortened: as §1
[13] = AUC (0 to 24 hrs) in nude rat xenografted with human Calu6 cells harboring KRAS Q61K mutant at 75 mg/kg, po administered daily for 18 days starting from day 13 post tumor implantation and measured on day 31; type: ADME, organism-based; set-up: time < 24 hr, dose 75 mg/kg, route oral; conditions: in vivo
Procedure, shortened: (§2)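 Nude rats carrying Calu-6 (KRAS Q61K) NSCLC xenografts were dosed p.o. once daily at 15, 35, 75 or 150 mg/kg from day 13 to day 31 after implant. Plasma was collected after the last dose and drug concentration was measured. AUC and Cmax were calculated per dose on day 31.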

[14] = Tmax in nude rat xenografted with human Calu6 cells harboring KRAS Q61K mutant at 75 mg/kg, po administered daily for 18 days starting from day 13 post tumor implantation and measured on day 31; type: ADME, organism-based; conditions: in vivo; procedure, shortened: as §1
[15] = Cmax in nude rat xenografted with human Calu6 cells harboring KRAS Q61K mutant at 150 mg/kg, po administered daily for 18 days starting from day 13 post tumor implantation and measured on day 31; type: ADME, organism-based; set-up: dose 150 mg/kg, route oral; conditions: in vivo; procedure, shortened: as §2
[16] = Stability of the compound in human plasma assessed as parent compound remaining measured after 3 hrs; type: ADME, cell-free; conditions: read-out: Stability
Procedure, shortened: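 Compound incubated in human plasma for 3 h; stability expressed as percent remaining intact.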

[17] = Protein binding in human plasma; type: ADME, cell-free; conditions: read-out: PPB (converted)
[18] = molecular target: Voltage-gated inwardly rectifying potassium channel KCNH2 (Homo sapiens, UniProt Q12809); experiment: Inhibition of human ERG by patch clamp method
Procedure, shortened: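 hERG inhibition measured by manual patch clamp.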

T1 sequence (P04049 whole entry): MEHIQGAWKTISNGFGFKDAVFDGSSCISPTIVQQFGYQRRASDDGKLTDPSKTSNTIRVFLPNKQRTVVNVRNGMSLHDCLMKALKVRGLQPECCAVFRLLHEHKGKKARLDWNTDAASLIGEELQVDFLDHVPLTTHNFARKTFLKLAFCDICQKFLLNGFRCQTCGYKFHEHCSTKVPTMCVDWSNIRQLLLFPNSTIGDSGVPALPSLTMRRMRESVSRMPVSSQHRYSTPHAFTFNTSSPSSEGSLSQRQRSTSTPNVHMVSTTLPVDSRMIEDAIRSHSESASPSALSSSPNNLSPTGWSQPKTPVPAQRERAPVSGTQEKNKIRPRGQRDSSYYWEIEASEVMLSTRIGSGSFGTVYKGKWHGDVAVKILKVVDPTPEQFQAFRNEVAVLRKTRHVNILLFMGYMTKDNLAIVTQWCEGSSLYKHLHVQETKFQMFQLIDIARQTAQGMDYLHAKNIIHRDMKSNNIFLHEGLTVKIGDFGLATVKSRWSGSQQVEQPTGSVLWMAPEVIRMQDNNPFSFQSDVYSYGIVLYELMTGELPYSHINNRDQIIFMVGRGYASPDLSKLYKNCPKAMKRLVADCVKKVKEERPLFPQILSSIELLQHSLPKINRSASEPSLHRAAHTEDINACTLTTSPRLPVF
T2 sequence (P15056 whole entry, the tested form may be a part): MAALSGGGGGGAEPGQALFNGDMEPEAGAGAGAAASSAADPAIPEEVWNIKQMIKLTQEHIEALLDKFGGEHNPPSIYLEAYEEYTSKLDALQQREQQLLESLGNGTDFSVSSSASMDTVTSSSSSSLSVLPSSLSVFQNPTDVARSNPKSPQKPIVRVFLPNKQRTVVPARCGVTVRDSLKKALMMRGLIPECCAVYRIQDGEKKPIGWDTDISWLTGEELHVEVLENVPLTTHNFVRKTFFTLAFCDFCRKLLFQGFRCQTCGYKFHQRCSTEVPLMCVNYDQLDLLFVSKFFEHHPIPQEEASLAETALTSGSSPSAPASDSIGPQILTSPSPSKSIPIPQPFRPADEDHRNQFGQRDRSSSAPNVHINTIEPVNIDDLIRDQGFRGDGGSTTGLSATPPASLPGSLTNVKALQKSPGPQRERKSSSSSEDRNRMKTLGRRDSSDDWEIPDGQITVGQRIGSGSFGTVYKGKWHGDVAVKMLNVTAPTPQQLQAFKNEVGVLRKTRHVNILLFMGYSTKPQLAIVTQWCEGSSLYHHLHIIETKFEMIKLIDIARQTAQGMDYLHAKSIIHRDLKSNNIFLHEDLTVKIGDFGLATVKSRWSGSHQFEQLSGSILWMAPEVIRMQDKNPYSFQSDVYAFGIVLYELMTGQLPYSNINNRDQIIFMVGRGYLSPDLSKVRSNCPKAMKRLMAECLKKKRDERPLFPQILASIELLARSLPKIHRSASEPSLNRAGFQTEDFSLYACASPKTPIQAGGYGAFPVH
Chain of Voltage-gated inwardly rectifying potassium channel KCNH2 (Q12809 whole entry): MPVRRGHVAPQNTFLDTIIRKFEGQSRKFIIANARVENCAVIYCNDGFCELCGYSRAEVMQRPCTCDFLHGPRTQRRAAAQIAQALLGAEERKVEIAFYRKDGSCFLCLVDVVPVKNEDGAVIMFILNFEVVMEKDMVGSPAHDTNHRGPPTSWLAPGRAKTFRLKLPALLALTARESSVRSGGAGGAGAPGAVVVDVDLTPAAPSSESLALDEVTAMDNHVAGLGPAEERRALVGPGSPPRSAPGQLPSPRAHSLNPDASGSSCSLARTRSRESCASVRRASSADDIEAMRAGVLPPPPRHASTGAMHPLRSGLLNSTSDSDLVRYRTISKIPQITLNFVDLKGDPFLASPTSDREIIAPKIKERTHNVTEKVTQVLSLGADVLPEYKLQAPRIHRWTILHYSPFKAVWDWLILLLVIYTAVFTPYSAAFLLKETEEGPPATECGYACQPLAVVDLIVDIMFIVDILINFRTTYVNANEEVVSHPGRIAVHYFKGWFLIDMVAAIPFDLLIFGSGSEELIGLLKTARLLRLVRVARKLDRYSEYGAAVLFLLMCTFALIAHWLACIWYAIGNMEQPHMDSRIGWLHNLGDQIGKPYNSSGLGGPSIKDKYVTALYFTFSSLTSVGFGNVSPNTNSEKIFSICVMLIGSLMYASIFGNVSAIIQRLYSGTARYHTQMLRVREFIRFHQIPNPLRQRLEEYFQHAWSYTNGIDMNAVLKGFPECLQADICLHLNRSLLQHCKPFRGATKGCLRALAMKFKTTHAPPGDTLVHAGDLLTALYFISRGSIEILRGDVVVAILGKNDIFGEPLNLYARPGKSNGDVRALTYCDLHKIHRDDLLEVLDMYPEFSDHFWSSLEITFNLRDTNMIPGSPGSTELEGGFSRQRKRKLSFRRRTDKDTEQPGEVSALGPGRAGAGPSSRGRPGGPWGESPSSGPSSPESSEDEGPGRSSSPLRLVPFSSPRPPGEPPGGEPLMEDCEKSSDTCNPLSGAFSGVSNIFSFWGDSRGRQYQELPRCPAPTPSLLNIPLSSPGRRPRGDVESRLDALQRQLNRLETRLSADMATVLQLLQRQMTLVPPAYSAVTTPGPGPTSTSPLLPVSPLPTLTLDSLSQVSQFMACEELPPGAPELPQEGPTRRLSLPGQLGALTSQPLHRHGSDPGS
Chain of Epithelial discoidin domain-containing receptor 1 (Homo sapiens) (Q08345 whole entry, the tested form may be a part): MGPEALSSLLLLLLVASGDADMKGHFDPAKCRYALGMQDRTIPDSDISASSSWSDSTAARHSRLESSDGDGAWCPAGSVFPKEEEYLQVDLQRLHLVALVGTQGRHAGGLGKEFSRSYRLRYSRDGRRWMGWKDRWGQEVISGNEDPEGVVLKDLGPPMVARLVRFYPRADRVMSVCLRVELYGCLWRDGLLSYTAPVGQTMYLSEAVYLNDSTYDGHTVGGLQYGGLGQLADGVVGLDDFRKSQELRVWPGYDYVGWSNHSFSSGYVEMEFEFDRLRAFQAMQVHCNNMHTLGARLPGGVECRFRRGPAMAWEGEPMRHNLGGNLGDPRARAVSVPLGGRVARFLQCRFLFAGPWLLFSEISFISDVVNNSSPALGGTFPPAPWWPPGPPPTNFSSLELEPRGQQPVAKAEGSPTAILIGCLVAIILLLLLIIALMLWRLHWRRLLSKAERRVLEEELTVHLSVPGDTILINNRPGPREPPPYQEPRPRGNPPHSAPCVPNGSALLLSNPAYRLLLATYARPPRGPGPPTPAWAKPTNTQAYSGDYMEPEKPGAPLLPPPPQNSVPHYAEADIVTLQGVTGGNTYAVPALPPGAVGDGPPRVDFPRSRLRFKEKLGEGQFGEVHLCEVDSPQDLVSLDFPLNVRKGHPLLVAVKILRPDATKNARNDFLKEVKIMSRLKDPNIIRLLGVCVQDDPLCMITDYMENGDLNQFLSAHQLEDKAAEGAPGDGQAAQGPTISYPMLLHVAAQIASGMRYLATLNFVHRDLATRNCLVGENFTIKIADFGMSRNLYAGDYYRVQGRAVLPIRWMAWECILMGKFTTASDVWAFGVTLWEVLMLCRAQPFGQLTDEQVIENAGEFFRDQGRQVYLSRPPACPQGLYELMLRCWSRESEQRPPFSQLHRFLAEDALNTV

Cc1ccc(NC(=O)c2ccnc(C(F)(F)F)c2)cc1-c1cc(OCCO)nc(N2CCOCC2)c1 [NAPORAFENIB]
microsomal CLint [1]: 13.5 µL/min/mg
EC50 [2]: 14 to 50 nM
IC50 [3]: 0.4 nM
Activity [4]: > 98%
Activity [5]: > 98%
Activity [6]: > 99%
Kd [7]: 10 nM
AUC(0-inf) [8]: 1.8 µM·h
clearance [9]: 31 mL/min/kg
bioavailability [10]: 79%
inhibition (Rattus norvegicus): Dose-dependent effect
Activity (Calu-6): 56%
Tmax [11]: 3 h
Tlast [12]: 24 h
AUC at 24 h [13]: 105 µM·h
Tmax [14]: 2 h
Cmax [15]: 12.7 µM
remaining at 3 h [16]: > 90%
fraction unbound [17]: 0.02
IC50 [18]: > 10 µM
